Assay results published in ChEMBL document CHEMBL1153411, “Comparing anti-HIV, antibacterial, antifungal, micellar, and cytotoxic properties of tricarboxylato dendritic amphiphiles” (Bioorg Med Chem, 2009).
≈ marks a conversion by molar mass, not a printed value.

Tests used:
[1] = Ratio of EC50 for human HeLa cells to EC50 for HIV1 3B infected in human HeLa cells
[2] = Slope of log critical micelle concentration versus chain length n in aqueous potassium hydroxide by conductivity measurement; settings: buffer
[3] = Critical micelle concentration in aqueous potassium hydroxide by conductivity measurement; type: physicochemical; settings: buffer
How it was run: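 Measured in potassium hydroxide solutions at high pH so that only the trianion is present. Solutions stirred during conductivity measurement. CMC taken by least-squares fits of the linear portions of conductivity-versus-concentration plots on either side of the break.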

[4] = Critical micelle concentration in aqueous triethanalamine at pH 8.0 to 9.5 by fluorescence spectra measurement; settings: buffer
Candida albicans = test: Antifungal activity against Candida albicans; type: functional
How it was run: (§1)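 Whole-cell growth-inhibition assays against L. plantarum or C. albicans, compounds added from aqueous triethanolamine stocks. Activity expressed as MIC99, the concentration giving complete inhibition of growth. Error ±1 twofold dilution.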

[5] = test system: Human immunodeficiency virus 1; test: Antiviral activity against HIV1 3B with X4 trophism infected in human HeLa cells after 2 hrs by beta-galactosidase reporter gene assay; type: functional, organism-based; settings: Human immunodeficiency virus 1, 3B
How it was run: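 CD4+, LTR-driven β-galactosidase HeLa cells exposed 2 h to HIV-1 IIIB plus serial compound dilutions. Virus and compound then washed out and cells cultured 48 h in RPMI 1640/10% FBS at 37 °C, 5% CO2. Lysate β-galactosidase measured by chemiluminescence, with virus-only wells as 100% infection. EC50 by linear regression; SD ±10%.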

[6] = Critical micelle concentration in aqueous triethanalamine using drop shape analysis by surface tension measurement; type: physicochemical; settings: buffer
How it was run: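 Surface tension from pendent drops on an 18-gauge needle in triethanolamine/water 0.9% (wt/vol), with solution pH 8.0–9.5. Drop kept in a cuvette holding aqueous triethanolamine to maintain humidity, and camera magnification calibrated from needle tip width. CMC from the break in surface tension versus log concentration.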

Neisseria gonorrhoeae = test: Antibacterial activity against Neisseria gonorrhoeae ATCC 31426 after 4 days by broth microdilution method; type: functional; settings: ATCC 31426, 96 h
How it was run: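 Strain ATCC 31426 from chocolate agar (1% hemoglobin) colonies, grown 4 d in GC broth at 37 °C in an anaerobic jar with CO2 generator. Cells taken up in buffered saline gelatin and allowed to settle 4 h. Broth microdilution over 6.25 mg/mL down to 0.55 µg/mL. Plates incubated 4 d at 37 °C, in triplicate. MIC is the lowest concentration giving prominent visible decrease in turbidity; ±1 twofold dilution.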

[7] = test system: Lactiplantibacillus plantarum; test: Antibacterial activity against Lactobacillus plantarum; type: functional; how it was run: as §1
[8] = Cytotoxicity against human epithelial cells by MTT assay; type: cell-based; settings: Epithelial cell
How it was run: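 Same HeLa cells and same conditions as the infection assay, on a separate plate without virus. Viability measured by MTT reduction. EC50 by linear regression; SD ±10%.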

[9] = Critical micelle concentration in aqueous triethanalamine at pH 6.4 by fluorescence spectra measurement; type: physicochemical
How it was run: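 Measured in triethanolamine/water 0.9% (wt/vol) with pH adjusted to 7.4 or 6.4, using pyrene as micelle probe. Mixtures shaken at least 24 h. Excitation 334 nm, bandpasses 5/2.5 nm. CMC from emission intensities of the I1 (373 nm) and I3 (384 nm) peaks.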

[10] = Safety ratio of critical micelle concentration in aqueous triethanalamine at pH 7.4 to MIC99 for Candida albicans; type: toxicity; settings: aqueous triethanolamine
[11] = Safety index, ratio of EC50 for human epithelial cells to MIC99 for Candida albicans; type: toxicity, cell-based, Epithelial cell
[12] = Safety ratio of critical micelle concentration in aqueous potassium hydroxide to MIC99 for Candida albicans; type: toxicity; settings: buffer
[13] = Solubility of compound in phosphate buffer at pH 7.2; type: physicochemical
[14] = Solubility of compound in triethanolamine solution; type: physicochemical

Structure (SMILES)	Ratio EC50 [1]	slope of logCMC vs n [2]	CMC [3] [µM]	CMC [4] [µM]	MIC99 (Candida albicans) [µM]	EC50 [5] [µM]	CMC [6] [µM]	MIC99 (Neisseria gonorrhoeae) [µM]	MIC99 [7] [µM]	EC50 [8] [µM]	CMC [9] [µM]	selectivity ratio [10]	selectivity ratio [11]	Ratio [12]	solubility [13] [µM]	solubility [14] [µM]
CCCCCCCCCCCCCCCCCCNC(=O)NC(CCC(=O)O)(CCC(=O)O)CCC(=O)O	1.2	-0.3	330	2300	1400 (≈ 760 µg/mL)	240	2200	130 (≈ 70.6 µg/mL)	1400 (≈ 760 µg/mL)	280						
CCCCCCCCCCCCCCCCCCCCCCNC(=O)NC(CCC(=O)O)(CCC(=O)O)CCC(=O)O	2.2	-0.3	40	400	2700 (≈ 1620 µg/mL)	120	340	120 (≈ 71.9 µg/mL)	940 (≈ 563 µg/mL)	260						
CCCCCCCCCCCCCCCCNC(=O)NC(CCC(=O)O)(CCC(=O)O)CCC(=O)O	1.9	-0.3	2300	7100	47 (≈ 24.2 µg/mL)	180	4900	2800 (≈ 1440 µg/mL)	6000 (≈ 3090 µg/mL)	350	480	83	7	49		
CCCCCCCCCCCCCCCCCCCCNC(=O)NC(CCC(=O)O)(CCC(=O)O)CCC(=O)O	1.6	-0.3	120	1300	2800 (≈ 1600 µg/mL)	130	1400	120 (≈ 68.5 µg/mL)	1400 (≈ 799 µg/mL)	210						
CCCCCCCCCCCCCCNC(=O)NC(CCC(=O)O)(CCC(=O)O)CCC(=O)O	1.1	-0.3	8400		1600 (≈ 779 µg/mL)	270		12000 (≈ 5840 µg/mL)	6400 (≈ 3110 µg/mL)							
CCCCCCCCCCCCCCCCCC(=O)NC(CCC(=O)O)(CCC(=O)O)CCC(=O)O		-0.175	71	11000	280 (≈ 144 µg/mL)		11000	2700 (≈ 1390 µg/mL)	540 (≈ 277 µg/mL)							
CCCCCCCCCCCCCCCCCCCCCCOC(=O)NC(CCC(=O)O)(CCC(=O)O)CCC(=O)O	3.3			330	1300 (≈ 780 µg/mL)	110	320	120 (≈ 72 µg/mL)	1300 (≈ 780 µg/mL)	360						
CCCCCCCCCCCCCC(=O)NC(CCC(=O)O)(CCC(=O)O)CCC(=O)O		-0.175	3500		610 (≈ 279 µg/mL)	740		12000 (≈ 5490 µg/mL)	610 (≈ 279 µg/mL)	300						
CCCCCCCCCCCCCCCC(=O)NC(CCC(=O)O)(CCC(=O)O)CCC(=O)O	4	-0.175	1500	18000	290 (≈ 141 µg/mL)	230	17000	12000 (≈ 5830 µg/mL)	570 (≈ 277 µg/mL)	940					6900 (≈ 3350 µg/mL)	
CCCCCCCCCCCCCCCCCCCCCC(=O)NC(CCC(=O)O)(CCC(=O)O)CCC(=O)O		-0.175	13	1500	7.7 (≈ 4.39 µg/mL)	130	2000	120 (≈ 68.4 µg/mL)	490 (≈ 279 µg/mL)	250	150	52	32	1.7	79 (≈ 45 µg/mL)	> 22000
CCCCCCCCCCCCCCOC(=O)NC(CCC(=O)O)(CCC(=O)O)CCC(=O)O	1.7				1600 (≈ 780 µg/mL)	370		580 (≈ 283 µg/mL)	6400 (≈ 3120 µg/mL)	620						
CCCCCCCCCCCCCCCCCCCC(=O)NC(CCC(=O)O)(CCC(=O)O)CCC(=O)O		-0.175	34	3200	16 (≈ 8.67 µg/mL)	170	3000	130 (≈ 70.4 µg/mL)	520 (≈ 282 µg/mL)	340		10	21	2		
CCCCCCCCCCCCCCCCOC(=O)NC(CCC(=O)O)(CCC(=O)O)CCC(=O)O	2.6			6400	47 (≈ 24.2 µg/mL)	170	6800	280 (≈ 144 µg/mL)	6000 (≈ 3090 µg/mL)	440						
CCCCCCCCCCCCCCCCCCOC(=O)NC(CCC(=O)O)(CCC(=O)O)CCC(=O)O	2.7			2700	180 (≈ 97.9 µg/mL)	130	2800	65 (≈ 35.3 µg/mL)	1400 (≈ 761 µg/mL)	350						
CCCCCCCCCCCCCCCCCCCCOC(=O)NC(CCC(=O)O)(CCC(=O)O)CCC(=O)O	2.2			800	1400 (≈ 801 µg/mL)	130	500	120 (≈ 68.6 µg/mL)	1400 (≈ 801 µg/mL)	280						
